From PubChem BioAssay
A selection: hits, their analogues and other compounds. The true share with any hit is near 4.9%.
CHT allo act: allosteric activators of human choline transporter CHT | CHT-expressing cells, membrane potential dye, choline EC20; hits give high values; LV-AA mutant CHT in HEK293 cells | B-score at 10 µM | 310,000 tested, 0.49% active | AID 488977;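 active = initial fluorescence not abnormally high and integrated response B-score, plate-corrected, over 3 SD above library mean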
CHT block: human CHT choline transport inhibition; Q9GZV3; CHT-expressing cells, membrane potential dye, choline response; hits give low values; B-score at 10 µM; 310,000 tested, 0.86% active; AID 488975;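 active = B-score over 3 SD under the library average, and starting fluorescence ratio not unusually high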;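 also: choline stimulus applied at its EC90 after an EC20 pre-addition; B-score computed on integrated fluorescence ratio after choline addition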
HSF1 activator: increases HSF-1 driven luciferase reporter signal; NIH3T3-HGL HSF-1 luciferase reporter, MG132, 8 h; 100% = twice DMSO control signal; activation, % at 9 µM; 300,000 tested, 1.7% active;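 active = mean replicate activation of at least 50% with a set share of replicates each reaching 50%; inconclusive = only one of those two conditions met; inactive = mean below 50% and too few replicates reaching it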;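 also: 0% = median of the neutral control wells and 100% = twice that signal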
HSF1 inhib: HSF1 inhibition; NIH3T3-HGL HSE-luciferase, MG132-induced, luminescence 8 h; hits give low values; activity change, negative = inhibition, % at 7.5 µM (by protocol); AID 2098; 300,000 tested, 0.77% active;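 active = more than half of replicate wells show activity change below -50%, luminescence cut by over half; inconclusive = some wells, but at most half, below -50%; inactive = no replicate well below -50%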;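 also: luciferase reports HSF-1 transcriptional activity via heat shock element; 0% = median of DMSO wells and -100% = zero luminescence signal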
Hep lipid drop: modulators of hepatic lipid droplet formation; 240,000 tested, 0.4% active; AID 1656; AML12 mouse hepatocytes, oleate lipid droplets, BODIPY imaging; inhibition, % at 6.5 µM;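 active = lipid droplet intensity inhibited by at least 50%, with more than 500 cells counted; inconclusive = wells with under 300 cells, treated as cytotoxic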
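Material: mouse AML12 hepatocyte cell line, fixed after treatment; Timing: compound with oleate, overnight; Technique: high-content imaging of BODIPY-stained droplets and DAPI nuclei; Probe or stimulus: oleate, 100 µM final; Dosing: compound at 6.5 µM only.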
PHOSPHO1 block: PHOSPHO1 (human) inhibition; inhibition, % at 13.3 µM; 290,000 tested, 1.1% active; Q8TCT1; recombinant PHOSPHO1, absorbance phosphatase assay; in the data active = inhibition above about 60%
Target sequence (Q8TCT1 whole entry, looked up): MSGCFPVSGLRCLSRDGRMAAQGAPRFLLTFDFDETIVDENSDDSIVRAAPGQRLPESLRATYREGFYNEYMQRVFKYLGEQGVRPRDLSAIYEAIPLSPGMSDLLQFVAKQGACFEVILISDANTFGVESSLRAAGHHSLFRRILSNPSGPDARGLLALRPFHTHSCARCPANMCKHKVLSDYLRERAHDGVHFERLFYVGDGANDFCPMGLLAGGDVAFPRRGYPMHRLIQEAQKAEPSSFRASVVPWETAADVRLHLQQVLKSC
* = called active by the depositor; i = inactive; ? = inconclusive; nt = not tested or not shown.

SMILES | CHT allo act | CHT block | HSF1 activator | HSF1 inhib | Hep lipid drop | PHOSPHO1 block
O=c1c2ccccc2nc(-c2ccccc2)n1-c1ccccc1 | i | i | 2 | -7 | -9 | 36
CCn1c(C)c(C(=O)Nc2ccc(OC)cc2)c2cc(OC)ccc21 | i | i | 14 | 14 | 4 | -2
C[C@]12CCC(=O)C[C@H]1CC[C@@H]1[C@@H]2CC[C@]2(C)[C@@H](O)CC[C@@H]12 | i | -5.3* | nt | nt | nt | nt
CC(=O)Cc1c[nH]c2ccccc12 | i | i | -92 | -91* | -1 | 20
CCCCCn1c(=O)c(C(=O)Nc2cnccn2)c(O)c2ccccc21 | i | i | 2 | -5 | -18 | 19
CCN(CC)C(=O)c1ccc(NC(=O)c2ccc(-n3cncn3)c([N+](=O)[O-])c2)cc1 | i | i | -5 | -4 | nt | nt
CC(Cc1ccccc1)NCC(=O)Nc1cc(N(C)C)nc2ccccc12 (configuration not stated) | i | i | 58* | 24 | -21 | 25
Cc1cccc(NC(=O)N2CCCC2)c1 | i | i | -7 | -10 | -3 | 62*
CSc1ccc(C(=O)C2CCCN(Cc3cccnc3)C2)cc1 (configuration not stated) | i | i | 104* | 51 | -13 | -19
CCC(=NCCO)c1c(O)n(-c2ccc(Cl)cc2)c(=O)[nH]c1=O | i | i | 13 | -7 | nt | -6
C=CCn1c(O)c(/C(C)=N/N2CCCCC2)c(=O)[nH]c1=O | i | i | 67* | 25 | 5 | -2
Oc1cc2c(cc1CN1CCN(c3ccccc3F)CC1)OCO2 | i | i | -2 | 7 | nt | -16
Cc1cc([N+](=O)[O-])c2ccccc2[n+]1[O-] | i | i | -78 | -78* | -40 | 32
CCSc1nnc(C(N)Cc2ccccc2)o1 (configuration not stated) | i | i | 9 | 7 | nt | 25
COc1cc(C(=S)N2CCOCC2)cc(OC)c1OC(=O)Cc1ccccc1 | i | -5.1* | 14 | 12 | -7 | -1
O=C1C(=O)c2ccccc2-c2ccccc21 | i | i | -95 | -94* | 0 | 100*
CC12CCC3C(CC=C4CC(O)CCC43C)C1C/C(=C\N1CCCC1)C2=O (configuration not stated) | nt | nt | 63* | 36 | -3 | 49
CCS(=O)(=O)Nc1cccc(C(=C2CCCCC2)c2cnc[nH]2)c1 | i | i | nt | nt | nt | nt
COc1ccc2[nH]cc(CCN)c2c1 | i | i | nt | nt | -8 | -2
COc1cc(/C=C/[N+](=O)[O-])ccc1OC(=O)c1cccnc1 | i | i | 39 | 23 | 0 | -1
COc1cccc(C2C([N+](=O)[O-])=C(N)Oc3c2c(=O)oc2ccccc32)c1 (configuration not stated) | i | i | 59* | 37 | -12 | 26
CNc1cc(Cl)c2nonc2c1[N+](=O)[O-] | nt | nt | 168* | 113 | -50 | 2
NNc1n[nH]c(=S)n1N | i | i | 35 | 17 | 0 | -170
CS(=O)(=O)NCc1nnc2n1-c1ccc(Cl)cc1C(c1ccccc1)=NC2 | i | i | 1 | 3 | -12 | 4
C[N+]1(C)C2CC(OC(=O)[C@H](CO)c3ccccc3)CC1C1OC12 (some centres not stated) | i | i | nt | nt | nt | nt
SMILES | CHT allo act | CHT block | HSF1 activator | HSF1 inhib | Hep lipid drop | PHOSPHO1 block
CCCC[N+]12CCC(CC1)C(C(O)(c1ccccc1)c1ccccc1)C2 (configuration not stated) | i | i | -71 | -65* | 11 | 8
CN1C(=O)NC(=O)/C(=C\C=C\c2ccccc2[N+](=O)[O-])C1=O | i | i | 5 | -2 | -2 | -2
CN1C(=O)N(C)C(=O)C2(Cc3cc(NC(=O)c4ccccc4Cl)ccc3N3CCCC32)C1=O (configuration not stated) | i | i | -16 | -2 | 10 | 58
CCN(CC)c1ccc(CN2CC=C(c3ccc(F)cc3)CC2)cc1 | i | i | 7 | 3 | -1 | -34
CCCCn1c(O)c(C(C)=Nc2cccc(C(=O)O)c2)c(=O)[nH]c1=O | i | i | -8 | -12 | 15 | 52
C=CCOC(=O)C1=C(C)OC(N)=C(C#N)C12C(=O)N(CN1CCOCC1)c1ccccc12 (configuration not stated) | i | i | 2 | -12 | nt | -9
C=CCn1c(O)c(C(CC)=NCC2CCCO2)c(=O)[nH]c1=O (configuration not stated) | i | i | 65* | 30 | 2 | 8
COc1ccc(Br)cc1CN1CCN(CCO)CC1 | i | i | -89 | -87* | nt | -22
CC(C)(O)/C=C/C(=O)C(C)(O)C1C(O)CC2(C)C3CC=C4C(C=C(O)C(=O)C4(C)C)C3(C)C(=O)CC12C (configuration not stated) | nt | nt | 69* | 69* | nt | nt
O=C1NC(=O)N(c2ccccc2)C(=O)/C1=C/C=C/c1ccco1 | i | i | 9 | 8 | -4 | 37
Cc1ccc2nc3c(cc2c1)CC1(C(=O)N(C)C(=O)N(C)C1=O)C1CCCCN31 (configuration not stated) | i | i | 81* | 38 | -2 | -29
COc1ccc(CN2CC=C(c3ccc(F)cc3)CC2)cc1Br | i | i | -76 | -68* | 3 | 8
O=C(NC(=O)N1CCC2(CC1)OCCO2)c1ccc(Cl)cc1 | i | i | -25 | -9 | -2 | 57
CCCCc1nc2ccccc2c(=O)n1-c1ccc(O)cc1 | i | i | 41 | 24 | -26 | -10
CCc1ccc(N2C(=O)NC(=O)C(Cc3ccc(OC)cc3OC)C2=O)cc1 (configuration not stated) | i | i | 7 | -4 | 8 | 95*
O=C1C2CCN(CC2)C1Cc1ccccc1O (configuration not stated) | i | i | -4 | -3 | nt | 28
CSCc1nnc2n1-c1ccc(Cl)cc1C(c1ccccc1)=NC2 | i | i | -89 | -87* | -4 | 0
